Converted amounts (≈) assume the structure as drawn.

The text below walks through data of ChEMBL document CHEMBL1641399, “Phytochemical investigations of Stemona curtisii and synthetic studies on stemocurtisine alkaloids” (2010).

For assay [1], the target named is Acetylcholinesterase (Homo sapiens) (UniProt P22303).
Another assay concerns Escherichia coli. The experiment in a line: Antimicrobial activity against Escherichia coli. The format is functional.
In another assay the test system is Klebsiella pneumoniae. The experiment in a line: Antimicrobial activity against Klebsiella pneumoniae. The format is functional.
The test system of assay [2] is Staphylococcus aureus. The assay can be described thus: Antimicrobial activity against Staphylococcus aureus. The format is functional. The method in brief:
(§1)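 Antibacterial MIC determination in µg/mL against a bacterial panel that includes Streptococcus pyogenes, with gentamicin as positive control; otherwise run by a literature procedure.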

The subject of assay [3] is Staphylococcus aureus. The experiment in a line: Antimicrobial activity against methicillin-resistant Staphylococcus aureus. The format is functional. The method in brief:
as §1

The next assay deals with Streptococcus pyogenes. The assay can be described thus: Antimicrobial activity against Streptococcus pyogenes. The format is functional. The method in brief:
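Antibacterial test read as MIC (µg/mL), following a previously published procedure, with gentamicin run as positive control.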

The subject of the next assay is Candida albicans. The assay can be described thus: Antimicrobial activity against Candida albicans. The format is functional. The method in brief:
(§2)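 Antifungal test read as MIC (µg/mL), following a previously published procedure, with amphotericin B run as positive control.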

For the next assay, the system named is Cryptococcus neoformans. The experiment in a line: Antimicrobial activity against Cryptococcus neoformans. The format is functional. Put shortly: as §2

Sequence of Acetylcholinesterase (Homo sapiens) (P22303 whole entry): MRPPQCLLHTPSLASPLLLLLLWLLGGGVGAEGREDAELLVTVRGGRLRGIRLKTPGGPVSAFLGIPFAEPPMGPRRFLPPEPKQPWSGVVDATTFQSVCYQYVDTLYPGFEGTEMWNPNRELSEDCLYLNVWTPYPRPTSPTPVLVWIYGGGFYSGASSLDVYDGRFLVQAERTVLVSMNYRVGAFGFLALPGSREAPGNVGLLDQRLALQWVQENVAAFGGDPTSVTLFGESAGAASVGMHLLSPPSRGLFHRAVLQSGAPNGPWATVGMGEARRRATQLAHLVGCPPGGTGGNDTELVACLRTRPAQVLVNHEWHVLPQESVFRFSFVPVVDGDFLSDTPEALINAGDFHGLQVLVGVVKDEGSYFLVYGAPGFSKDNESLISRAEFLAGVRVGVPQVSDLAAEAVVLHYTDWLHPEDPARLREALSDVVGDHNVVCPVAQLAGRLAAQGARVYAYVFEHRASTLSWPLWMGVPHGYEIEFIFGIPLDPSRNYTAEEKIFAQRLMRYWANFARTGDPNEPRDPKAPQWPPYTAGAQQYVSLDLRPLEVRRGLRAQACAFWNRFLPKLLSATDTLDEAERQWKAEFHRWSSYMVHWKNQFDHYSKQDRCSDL

In the case of `CC[C@H](O)[C@@H]1CC[C@@H]2O[C@@]34CCC[N+]1([O-])[C@@H]2[C@H]3[C@H](C)/C(=C1/OC(=O)C(C)=C1OC)O4` (some centres undefined), the MIC in assay [1] is 100 ng.

Turning to GENTAMICIN, the MIC with Escherichia coli, in the assay with Klebsiella pneumoniae, in the assay with Staphylococcus aureus [2], in the assay on Staphylococcus aureus [3], in the assay on Streptococcus pyogenes and against Candida albicans was 250 µg/mL in each case. In addition, in the assay on Cryptococcus neoformans, the MIC worked out at 250 µg/mL.

With `COc1cc(-c2cc3c(O)cccc3o2)c(C)c(O)c1C` [STEMOFURAN E], the MIC in the assay on Escherichia coli, with Klebsiella pneumoniae, in the assay on Staphylococcus aureus [2], with Staphylococcus aureus [3], with Streptococcus pyogenes and with Candida albicans was 250 µg/mL (≈ 879 µM) each time. In the assay with Cryptococcus neoformans, the MIC amounted to 250 µg/mL (≈ 879 µM).

For the compound `COc1c(C)c(O)c(C)c(-c2cc3c(O)cccc3o2)c1C` [STEMOFURAN F], the MIC with Escherichia coli, with Klebsiella pneumoniae, in the assay with Staphylococcus aureus [2], in the assay on Staphylococcus aureus [3], against Streptococcus pyogenes and with Candida albicans was 250 µg/mL (≈ 838 µM) throughout. In the assay with Cryptococcus neoformans, the MIC worked out at 250 µg/mL (≈ 838 µM).

For the compound `C[C@@H]1[C@H](O)[C@@H](C)/C=C/C=C/C=C/C=C/C=C/C=C/C=C/[C@H](O[C@@H]2O[C@H](C)[C@@H](O)[C@H](N)[C@@H]2O)C[C@@H]2O[C@](O)(C[C@@H](O)C[C@@H](O)[C@H](O)CC[C@@H](O)C[C@@H](O)CC(=O)O[C@H]1C)C[C@H](O)[C@H]2C(=O)O` [AMPHOTERICIN B], the MIC against Escherichia coli, in the assay with Klebsiella pneumoniae, against Staphylococcus aureus [2], with Staphylococcus aureus [3], in the assay with Streptococcus pyogenes and in the assay on Candida albicans was 250 µg/mL (≈ 271 µM) each time. Also, in the assay on Cryptococcus neoformans, the MIC was 250 µg/mL (≈ 271 µM).

Turning to `COc1c(C)c(O)c(C)c(-c2cc3ccccc3o2)c1C` [STEMOFURAN K], the MIC against Escherichia coli, with Klebsiella pneumoniae, against Staphylococcus aureus [2], in the assay with Staphylococcus aureus [3], against Streptococcus pyogenes and against Candida albicans was 250 µg/mL (≈ 885 µM) in each case. Also, the MIC against Cryptococcus neoformans amounted to 250 µg/mL (≈ 885 µM).

`CC/C=C/C12C3CC4C5[C@@H](C)/C(=C6/OC(=O)C(C)=C6OC)O[C@]5(O3)C1CCN42` (some centres undefined) returned an MIC in assay [1] of 5 ng.

Take `COc1cc(-c2cc3c(O)cccc3o2)c(C)c(OC)c1C` [STEMOFURAN J]: the MIC against Escherichia coli, against Klebsiella pneumoniae, in the assay on Staphylococcus aureus [2], with Staphylococcus aureus [3], in the assay with Streptococcus pyogenes and with Candida albicans was 250 µg/mL (≈ 838 µM) throughout. This compound had an MIC with Cryptococcus neoformans of 250 µg/mL (≈ 838 µM).
